Ki and IC50 data for five compounds are collected here from ChEMBL document CHEMBL1140722, “Inhibition of adenosine deaminase by analogues of adenosine and inosine, incorporating a common heterocyclic base, 4(7)-amino-6(5)H-imidazo[4,5-d]pyridazin-7(4)one” (J Med Chem, 2008).

For one experiment, the target named is T1, Adenosine deaminase (Bos taurus, UniProt P56658).
T1 sequence (P56658 whole entry): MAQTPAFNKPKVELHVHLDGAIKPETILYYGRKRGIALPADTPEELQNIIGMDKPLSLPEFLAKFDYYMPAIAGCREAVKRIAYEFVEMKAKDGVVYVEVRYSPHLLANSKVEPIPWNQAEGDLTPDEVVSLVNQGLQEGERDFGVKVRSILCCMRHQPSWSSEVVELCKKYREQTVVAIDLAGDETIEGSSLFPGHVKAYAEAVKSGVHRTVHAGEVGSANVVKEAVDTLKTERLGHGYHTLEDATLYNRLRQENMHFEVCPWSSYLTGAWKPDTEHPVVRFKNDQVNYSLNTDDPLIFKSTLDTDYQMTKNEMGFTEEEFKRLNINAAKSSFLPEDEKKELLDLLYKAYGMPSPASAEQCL
Briefly: Inhibition of calf intestine adenosine deaminase. In a few lines:
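Calf intestine ADA, 2 × 10-3 unit per assay, at 25 °C and pH 7.4. Adenosine hydrolysis to inosine followed as change in optical density per unit time at 265 nm. Seven adenosine concentrations from 30 to 60 µM were run at each inhibitor level of 5 or 15 µM. Ki derived from Lineweaver–Burk plots (1/V vs 1/S).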

Another experiment deals with MCF7. The experiment can be described thus: Cytotoxicity against human MCF7 cells after 5 days by MTT assay. The format is functional, cell-based. The note with it: MCF7, 120 h. Put shortly:
(§1)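 Cells seeded at 2000/well in complete RPMI1640 and left to attach overnight at 37 °C in 5% CO2. Drug added from 20 mM DMSO stocks, final 0.0001–100 µM, eight replicates each. Exposure was continuous for 5 days, then MTT added and formazan read at 550 nm. IC50 and IC100 taken against vehicle controls and day-0 growth. Three independent experiments.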
A general note: Formazan colour is commonly taken as a measure of viable cells.

A short description of experiment [1]: Cytotoxicity against human MCF10A cells after 5 days by MTT assay. The format is cell-based. To be noted: MCF-10A, 120 h. Put shortly: as §1

For orientation: Ki means a measure of affinity in units of concentration, obtained from inhibition or displacement. Low readings indicate a stronger hold on the target, high ones a looser hold on the target. The IC50 is the point on the concentration scale where inhibition reaches its midpoint. High values mean lower potency, low ones higher potency. For the compound `Nc1n[nH]c(=O)c2c1ncn2[C@H]1C[C@H](O)[C@@H](CO)O1`, at Adenosine deaminase, the inhibition constant (Ki) was found to be 12.1 µM. The IC50 (in the experiment with MCF7; in experiment [1]) was more than 100 µM each time.

Compound `Nc1n[nH]c(=O)c2ncn([C@@H]3O[C@H](CO)[C@@H](O)[C@H]3O)c12` yielded a Ki at Adenosine deaminase of 51.4 µM. In addition, the IC50 was 23.5 µM in the experiment on MCF7 and 82.5 µM in experiment [1].

`N/N=C(\N)c1c(C(=O)NN)ncn1[C@@H]1O[C@H](CO)[C@@H](O)[C@H]1O` registered a Ki on Adenosine deaminase of 26.5 µM.

As to `Nc1n[nH]c(=O)c2ncn([C@H]3C[C@H](O)[C@@H](CO)O3)c12`, the Ki on Adenosine deaminase is 52 µM. Also, the IC50 was 97.5 µM in the experiment with MCF7 and more than 100 µM in experiment [1].

With `Nc1n[nH]c(=O)c2c1ncn2[C@@H]1O[C@H](CO)[C@@H](O)[C@H]1O`, at Adenosine deaminase, the inhibition constant Ki was determined as 10.6 µM. Moreover, the IC50 in the experiment on MCF7 was found to be 27.5 µM; in experiment [1], 82.5 µM.
